Measured values from PubChem BioAssay.
Results filed as inconclusive are left out.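 How the source made its calls, unless noted: active means RAM network inhibition above 8.4% in each of two replicates, 3 SD over the compound average; inconclusive means above 8.4% inhibition in only one replicate; inactive means 8.4% inhibition or less in each replicate.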

Tests used:
[1] = OD615 S. cerevisiae growth inhibition, permissive medium, pilot counter-assay, permissive growth control for S. cerevisiae lifespan shortening project (AID 705;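 active means growth inhibition above 25% in both replicates, a cutoff set 3 SD above the mean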); conditions: OD615, 24 h, at 10 µM, hits give high values
Method in brief: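 System: engineered DeaD yeast; Medium: permissive raffinose/galactose medium; Compound dosing: 10 µM single dose, 0.25% DMSO; Incubation: 4 h cell pre-growth, 24 h exposure at 30 °C; Technique: OD at 615 nm; Evaluation: growth inhibition from lowered OD615 after 24 h.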

[2] = Restrictive medium S. cerevisiae growth inhibition, OD615, pilot screen of yeast lifespan reduction project, restrictive growth control (AID 706;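 active means growth inhibition above a set limit, 3 SD over mean compound inhibition, in both replicates, cut at about 43% in these data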;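 further: modified DeaD lifespan yeast strain shifted to restrictive glucose medium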); conditions: OD615, 48 h, at 10 µM, hits give high values
Method in brief: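 Material: modified S. cerevisiae; buffer or medium: CSMM-D glucose medium; doses: one concentration, 10 µM final, 0.25% DMSO; incubation: 48 h compound exposure at 30 °C; detection: optical density at 615 nm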

[3] = viability gain of MRP-1-high H69AR cells under doxorubicin, pilot screen, MRP-1 activator project, CellTiter-Glo, duplicate (AID 807;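 active means viability increase at or above a cutoff of the median across tested compounds plus 3 SD, cut at about 8.5% in these data, passing the limit was not always enough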;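 further: compound pretreatment 18-22 h then 72 h combined with doxorubicin; 0% = doxorubicin alone and 100% = vehicle without doxorubicin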); conditions: H69AR viability with doxorubicin, CellTiter-Glo luminescence; at 10 µM; hits give high values
[4] = growth suppression of beta-catenin knockout HCT116, pilot screen, human colon tumor cells (AID 823;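 active means cell viability at or below a set limit in both duplicate runs, the limit being the all-compound median minus 4 SD, cut at about 23% in these data, passing the limit was not always enough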;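 further: 0% = wells killed by 20 µM Hyamine and 100% = untreated DMSO cell wells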); conditions: CellTiter-Glo, 60 h, at 10 µM, hits give low values
[5] = growth suppression of PTEN-deleted HCT116, pilot screen, cell-based, HCT116 clonal line, CellTiter-Glo (AID 824;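 active means viability at or below 27.92% in each of two runs, the all-compound median minus 4 SD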;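 further: 0% = 20 µM Hyamine control and 100% = vehicle cell control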); conditions: 60 h, at 10 µM, hits give low values
[6] = inhibitors of the yeast RAM network, pilot screen, dse1pr::URA3 reporter, 5-FOA selection (AID 869;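 active means inhibition over a set limit, the all-compound mean plus 3 SD, in both replicate runs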;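 further: 0% = DMSO wells with no growth and 100% = 10 µM 1-NA-PP1 with full growth; RAM network block rescues cells from 5-FOA so hits raise OD615 growth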); conditions: S. cerevisiae dse1pr::URA3 5-FOA growth, OD615, 2 d; at 10 µM; hits give high values; strain carries analog-sensitive mutant Cbk1 kinase
[7] = RAM signaling pathway blockade in yeast – S. cerevisiae, Pdr1DBD-CYC8 efflux-inhibited sensitized strain, primary screen (AID 1298);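 further: 0% = DMSO untreated cells without growth and 100% = 10 µM 1-NA-PP1 full growth; higher means more yeast growth rescued from 5-FOA killing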; conditions: S. cerevisiae cbk1-as DSE1-URA3 strain, 5-FOA growth OD615, 2 d; at 50 µM; hits give high values

Cc1ccc(CNC(=O)CN(C)S(=O)(=O)c2cccc3cccnc23)cc1
inactive: growth inhibition [1] -2.75% | growth inhibition [2] 6.15% | viability increase [3] -1.21% | viability [4] 99.4% | viability [5] 92.9% | inhibition [6] 2.25% | RAM network inhibition [7] -1.33%

O=C(O)CCC(=O)N1CCc2cc(S(=O)(=O)N3CCC(Cc4ccccc4)CC3)ccc21
inactive: growth inhibition [1] -6.24% | growth inhibition [2] 0.935% | viability increase [3] -2.63% | viability [4] 97.8% | viability [5] 82.2% | inhibition [6] 1.47% | RAM network inhibition [7] 3.85%

CCC(=O)c1ccc(N2CCN(C(=O)COc3ccc(F)cc3)CC2)c(F)c1
inactive: growth inhibition [1] -5.39% | growth inhibition [2] -3.45% | viability increase [3] -2.21% | viability [4] 73.7% | viability [5] 82.5% | inhibition [6] 1.71% | RAM network inhibition [7] 5.92%

O=C(Cn1cc2c(n1)CCCCC2)NCc1ccccn1
inactive: growth inhibition [1] -5.75% | growth inhibition [2] -16.1% | viability increase [3] -2.27% | viability [4] 95.6% | viability [5] 90.8% | inhibition [6] 3.27% | RAM network inhibition [7] 4.15%

CCCSc1nnc2c(n1)OC(c1cccn1C)N(C(C)=O)c1ccccc1-2 (configuration not stated)
inactive: growth inhibition [1] -1.32% | growth inhibition [2] -5.99% | viability increase [3] -2.06% | viability [4] 97.7% | viability [5] 104% | inhibition [6] 0.505% | RAM network inhibition [7] 3.57%

CCOc1ccccc1Nc1nc2ccccc2n2cnnc12
inactive: growth inhibition [1] -17% | growth inhibition [2] -2.87% | viability increase [3] -6.33% | viability [4] 81.6% | viability [5] 85.7% | inhibition [6] 3.04% | RAM network inhibition [7] 6.66%

COc1ccc(C2CC(=O)C=C(NCC3CCCO3)C2)cc1 (configuration not stated)
inactive: growth inhibition [1] -10.4% | growth inhibition [2] -1.65% | viability increase [3] -0.23% | viability [4] 96.2% | viability [5] 100% | inhibition [6] 1.43% | RAM network inhibition [7] 1.32%

Cc1c(C(=O)OCC2CCCO2)[nH]c2c1C(=O)CC(c1ccc(N(C)C)cc1)C2 (configuration not stated)
inactive: growth inhibition [1] -4.14% | growth inhibition [2] 3.2% | viability increase [3] -0.25% | viability [4] 67.7% | viability [5] 71.5% | inhibition [6] 1.09% | RAM network inhibition [7] 6.62%

COc1ccccc1-c1cc(C(F)(F)F)nc(N2CCN(c3ccccc3)CC2)n1
inactive: growth inhibition [1] -2.88% | growth inhibition [2] -13.6% | viability increase [3] -1.89% | viability [4] 77.5% | viability [5] 78.8% | inhibition [6] 3.9% | RAM network inhibition [7] 4.72%

CCOC(=O)N1CCN(C(=O)C(C)(C)Oc2ccc(Cl)cc2)CC1
inactive: growth inhibition [1] -8.16% | growth inhibition [2] -2.48% | viability increase [3] -1.61% | viability [4] 93% | viability [5] 96.1% | inhibition [6] 0.28% | RAM network inhibition [7] 3.09%

CCOC(=O)c1c(NC(=O)CN2CCCCC2)sc2c1CCCC2O (configuration not stated)
inactive: growth inhibition [1] -10.4% | growth inhibition [2] -0.48% | viability increase [3] -4.26% | viability [4] 70.3% | viability [5] 65.2% | inhibition [6] -0.195% | RAM network inhibition [7] 4.1%

COc1cccc(-c2cc(C(F)(F)F)nc(N3CCOCC3)n2)c1
inactive: growth inhibition [1] -4.32% | growth inhibition [2] -9.04% | viability increase [3] 0.16% | viability [4] 73.5% | viability [5] 77.8% | inhibition [6] 1.38% | RAM network inhibition [7] 6.83%

O=C(O)[C@H](Cc1ccccc1)N1Cc2ccccc2C1=O
inactive: growth inhibition [1] -4.39% | growth inhibition [2] -15% | viability increase [3] -2.35% | viability [4] 95.3% | viability [5] 97.4% | inhibition [6] 1.4% | RAM network inhibition [7] 1.15%

Cc1ccc(C)c(SCC(=O)OCC(=O)c2ccco2)c1
inactive: growth inhibition [1] -21.2% | growth inhibition [2] -14.6% | viability increase [3] -3.35% | viability [4] 88.9% | viability [5] 91.6% | inhibition [6] 0.705% | RAM network inhibition [7] 2.26%

COc1ccc(NC(=O)C(c2ccccc2)N(C)C(=O)c2cnccn2)cc1 (configuration not stated)
inactive: growth inhibition [1] -4.62% | growth inhibition [2] -12.6% | viability increase [3] -1.52% | viability [4] 99.2% | viability [5] 90.8% | inhibition [6] 0.88% | RAM network inhibition [7] 0.05%

O=S(=O)(NC1CCCCC1)c1cccc(-c2nnc(-c3ccccc3)o2)c1
inactive: growth inhibition [1] -12.2% | growth inhibition [2] -20.6% | viability increase [3] 0.12% | viability [4] 88.7% | viability [5] 81.2% | inhibition [6] 0.285% | RAM network inhibition [7] 3.44%
